Article PMC11649739 (Clinical Pharmacokinetics, 2024)
“And” between values parts separate entries of the source, which are not always exact repeats. Equal values may be shown once.

Legend:
[1] = test system: SARS-CoV-2; assay type: in vivo, human
How it was run: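 Phase III SCORPIO-SR participants received ensitrelvir or placebo. Dosing was once daily for 5 days, either 375 mg on day 1 then 125 mg on days 2–5, or 750 mg then 250 mg. Day-1 C24 (also Cmax and AUC) came from empirical Bayesian post hoc estimates. For placebo these were set to 0. Exposures were split into quartiles and boxplotted against change from baseline in viral RNA on day 4. Sub-LLOQ RNA values were set to LLOQ.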

[2] = cited from earlier work
[3] = test system: cytochrome P450 3A; details: drug interactions; cited from earlier work
[4] = test system: P-glycoprotein; details: drug interactions; cited from earlier work
[5] = test system: SARS-CoV-2; details: cited from earlier work
[6] = test system: breast cancer resistance protein; details: drug interactions; cited from earlier work
[7] = assay type: in vivo, human; details: 125 mg group: 375 mg on day 1 and 125 mg on days 2–5
How it was run: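 Ensitrelvir was dosed once daily, 375 mg on day 1 then 125 mg on days 2–5, or 750/250 mg. A population PK model was fitted to 8034 plasma concentrations from 2060 healthy and SARS-CoV-2-infected participants: two-compartment, first-order absorption, with covariates tested on CL/F. Empirical Bayesian estimates from the final model were used to calculate individual exposures for SCORPIO-SR phase III participants.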

[8] = body weight 35.0 and 156.0 kg vs median
[9] = final model no. 511, body weight 62.6 kg

SMILES: Cn1cnc(Cn2c(=O)[nH]/c(=N\c3cc4cn(C)nc4cc3Cl)n(Cc3cc(F)c(F)cc3F)c2=O)n1 [ensitrelvir]
- antiviral effects between the 375/125 mg and 750/250 mg doses ([1]; C24 on day 1 between 8.43 and 61.0 μg/mL): did not differ
- virus RNA decrease across exposure categories (C24 on day 1 quartiles) ([1]; day 4, within the exposure range evaluated, phase III of SCORPIO-SR): decreased to a similar extent in all categories
- change from baseline in the amount of SARS-CoV-2 viral RNA on day 4, versus placebo ([1]; ensitrelvir dosing groups, phase III of SCORPIO-SR): lower in the ensitrelvir dosing group than in the placebo group
- effect of food intake on pharmacokinetic profiles [2]: not substantially affected
- recovered in the urine as unchanged ensitrelvir ([2]; dose groups ranging from 20 to 1000 mg): 12.9–21.8%
- effect of fed state on Cmax ([2]; fed state with a high-fat/high-calorie meal vs fasted, phase I study): not affected
- pharmacokinetic profiles among various populations ([2]; including healthy white participants): not meaningfully different
- terminal elimination half-life (t½,z) ([2]; single administration): 42.2 to 48.1 h
- increase of Cmax and AUC0–inf with dose ([2]; single oral administration, 20 to 2000 mg, fasted state): almost dose-proportional
- time at which maximum plasma concentration is reached ([2]; single oral administration): around 2.50 h
- Interindividual variability of CL/F (base model): 28.9%
- Interindividual variability of Ka (base model): 88.1%
- Interindividual variability of Vc/F (base model): 23.2%
- range of the ratios of the minimum and maximum values to the median of BW for AUC [8]: 0.623–1.353
- range of the ratios of the minimum and maximum values to the median of BW for Cmax [8]: 0.410–1.741
- Interindividual variability of CL/F, Estimate (95% CI) (final model no. 511): 21.3% and 21.3 (19.7–22.8) %
- Interindividual variability of Ka, Estimate (95% CI) (final model no. 511): 72.9% and 72.9 (64.3–80.6) %
- Interindividual variability of Vc/F, Estimate (95% CI) (final model no. 511): 14.7% and 14.7 (12.8–16.3) %
- Intraindividual variability: additive residual error, Estimate (95% CI) (final model no. 511): 0.0317 (0.0224–0.0410) µg/mL
- Intraindividual variability: proportional residual error, Estimate (95% CI) (final model no. 511): 19.9 (18.5–21.3) %
- Q/F, Estimate (95% CI) (final model no. 511): 0.539 (0.321–0.757) L/h
- Vp/F, Estimate (95% CI) (final model no. 511): 2.50 (1.80–3.20) L
- CL/F, Estimate (95% CI) [9]: 0.211 (0.208–0.214) L/h
- Vc/F, Estimate (95% CI) [9]: 14.7 (13.9–15.5) L
- Additive residual error, Bootstrap estimate Median (95% CI) (final model no. 511, bootstrap): 0.0331 (0.00945–0.0570) µg/mL
- CL/F, Bootstrap estimate Median (95% CI) (final model no. 511, bootstrap): 0.211 (0.207–0.214) L/h
- Effect of body weight on Vc/F, Bootstrap estimate Median (95% CI) (final model no. 511, bootstrap): 1.04 (0.959–1.11)
- Effect of food on Ka, Bootstrap estimate Median (95% CI) (final model no. 511, bootstrap): 0.599 (0.447–1.00)
- Effect of formulation on Ka, Bootstrap estimate Median (95% CI) (final model no. 511, bootstrap): 0.367 (0.280–0.469)
- Interindividual variability of CL/F, Bootstrap estimate Median (95% CI) (final model no. 511, bootstrap): 21.3 (20.0–23.0) %
- Interindividual variability of Ka, Bootstrap estimate Median (95% CI) (final model no. 511, bootstrap): 72.1 (64.4–80.4) %
- Interindividual variability of Vc/F, Bootstrap estimate Median (95% CI) (final model no. 511, bootstrap): 14.6 (12.7–16.5) %
- Ka, Bootstrap estimate Median (95% CI) (final model no. 511, bootstrap): 1.50 (1.23–1.80) 1/h
- Proportional residual error, Bootstrap estimate Median (95% CI) (final model no. 511, bootstrap): 19.8 (18.6–21.2) %
- Q/F, Bootstrap estimate Median (95% CI) (final model no. 511, bootstrap): 0.534 (0.331–0.823) L/h
- Vc/F, Bootstrap estimate Median (95% CI) (final model no. 511, bootstrap): 14.8 (13.9–15.5) L
- Vp/F, Bootstrap estimate Median (95% CI) (final model no. 511, bootstrap): 2.49 (1.74–3.26) L
- Effect of formulation on Ka, Estimate (95% CI) (final model no. 511, multiplier, tablet vs suspension): 0.362 (0.262–0.462)
- Effect of body weight on Vc/F, Estimate (95% CI) (final model no. 511, power exponent on body weight/62.6): 1.04 (0.960–1.12)
- Ka, Estimate (95% CI) (final model no. 511, typical value (suspension, not within 2 h after a meal)): 1.50 (1.25–1.75) 1/h
- inhibition of cytochrome P450 3A [3]: inhibits
- inhibition of P-glycoprotein [4]: inhibits
- time to five COVID-19 symptoms ([5]; 125-mg group, phase III of SCORPIO-SR): 167.9 h
- clearance of SARS-CoV-2 ([5]; both dose groups 375/125 mg and 750/250 mg): rapid clearance of SARS-CoV-2
- inhibition of breast cancer resistance protein [6]: inhibits
- Entire AUC, Maximum [7]: 4429 µg·h/mL
- Entire AUC, Minimum [7]: 1404 µg·h/mL
- Entire Cmax, Maximum [7]: 46800 ng/mL
- Entire Cmax, Minimum [7]: 14300 ng/mL
- CL/F, Maximum ([7]; Bayesian-estimated): 0.400 L/h
- CL/F, Mean ([7]; Bayesian-estimated): 0.216 L/h
- CL/F, Median ([7]; Bayesian-estimated): 0.212 L/h
- CL/F, Minimum ([7]; Bayesian-estimated): 0.116 L/h
- Vc/F, Maximum ([7]; Bayesian-estimated): 34.4 L
- Vc/F, Mean ([7]; Bayesian-estimated): 15.1 L
- Vc/F, Median ([7]; Bayesian-estimated): 14.7 L
- Vc/F, Minimum ([7]; Bayesian-estimated): 7.66 L
- AUC_d1, Maximum ([7]; day 1): 784.7 µg·h/mL
- AUC_d1, Minimum ([7]; day 1): 127.0 µg·h/mL
- Cmax_d1, Maximum ([7]; day 1): 41000 ng/mL
- Cmax_d1, Mean ([7]; day 1): 23400 ng/mL
